Results from PubChem BioAssay.
Results filed as inconclusive are left out. Activity calls are given as the source filed them.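 Rule for the calls, unless noted: active = RAM network inhibition above 8.4% in each of two replicates, 3 SD over the compound average; inconclusive = above 8.4% inhibition in only one replicate; inactive = 8.4% inhibition or less in each replicate.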

Experiments:
[1] = OD615 S. cerevisiae growth inhibition, permissive medium, pilot counter-assay, permissive growth control for S. cerevisiae lifespan shortening project (AID 705;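 active = growth inhibition above 25% in both replicates, a cutoff set 3 SD above the mean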); conditions: OD615, 24 h, at 10 µM, active compounds read high
Procedure, shortened: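 Test system: Saccharomyces cerevisiae strain carrying genetically modified DeaD replicative-lifespan system; buffer or medium: SC raffinose/galactose permissive medium; dosing: one dose 10 µM, DMSO 0.25% final; times: 24 h exposure, 30 °C; measured by: OD at 615 nm; read-out basis: growth inhibition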

[2] = Restrictive medium S. cerevisiae growth inhibition, OD615, pilot screen of yeast lifespan reduction project, restrictive growth control (AID 706;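 active = growth inhibition above a set limit, 3 SD over mean compound inhibition, in both replicates, cut at about 43% in these data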;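 note: modified DeaD lifespan yeast strain shifted to restrictive glucose medium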); conditions: OD615, 48 h, at 10 µM, active compounds read high
Procedure, shortened: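 material = engineered S. cerevisiae DeaD strain | buffer or medium = glucose-based CSMM-D restrictive medium | dosing = one concentration, 10 µM final, 0.25% DMSO | schedule = 4 h pre-growth plus 48 h compound exposure, 30 °C | detection = OD615 absorbance reading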

[3] = viability gain of MRP-1-high H69AR cells under doxorubicin, pilot screen, MRP-1 activator project, CellTiter-Glo, duplicate (AID 807;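 active = viability increase at or above a cutoff of the median across tested compounds plus 3 SD, cut at about 8.5% in these data, passing the limit was not always enough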;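 note: compound pretreatment 18-22 h then 72 h combined with doxorubicin; 0% = doxorubicin alone and 100% = vehicle without doxorubicin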); conditions: H69AR viability with doxorubicin, CellTiter-Glo luminescence; at 10 µM; active compounds read high
[4] = growth suppression of beta-catenin knockout HCT116, pilot screen, human colon tumor cells (AID 823;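 active = cell viability at or below a set limit in both duplicate runs, the limit being the all-compound median minus 4 SD, cut at about 23% in these data, passing the limit was not always enough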;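 note: 0% = wells killed by 20 µM Hyamine and 100% = untreated DMSO cell wells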); conditions: CellTiter-Glo, 60 h, at 10 µM, active compounds read low
[5] = growth suppression of PTEN-deleted HCT116, pilot screen, cell-based, HCT116 clonal line, CellTiter-Glo (AID 824;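 active = viability at or below 27.92% in each of two runs, the all-compound median minus 4 SD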;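 note: 0% = 20 µM Hyamine control and 100% = vehicle cell control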); conditions: 60 h, at 10 µM, active compounds read low
[6] = inhibitors of the yeast RAM network, pilot screen, dse1pr::URA3 reporter, 5-FOA selection (AID 869;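 active = inhibition over a set limit, the all-compound mean plus 3 SD, in both replicate runs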;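 note: 0% = DMSO wells with no growth and 100% = 10 µM 1-NA-PP1 with full growth; RAM network block rescues cells from 5-FOA so hits raise OD615 growth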); conditions: S. cerevisiae dse1pr::URA3 5-FOA growth, OD615, 2 d; at 10 µM; active compounds read high; strain carries analog-sensitive mutant Cbk1 kinase
[7] = RAM signaling pathway blockade in yeast – S. cerevisiae, Pdr1DBD-CYC8 efflux-inhibited sensitized strain, primary screen (AID 1298);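 note: 0% = DMSO untreated cells without growth and 100% = 10 µM 1-NA-PP1 full growth; higher means more yeast growth rescued from 5-FOA killing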; conditions: S. cerevisiae cbk1-as DSE1-URA3 strain, 5-FOA growth OD615, 2 d; at 50 µM; active compounds read high

COc1ccc2nc(N3CCCC(C(=O)NCCCN4CCN(C)CC4)C3)sc2c1 (configuration not stated)
inactive: growth inhibition [1] -5.12% | growth inhibition [2] -11.4% | viability increase [3] -2.35% | viability [4] 96.9% | viability [5] 89.5% | inhibition [6] 1.98% | RAM network inhibition [7] 8.59%

CCc1ccc(NS(=O)(=O)c2cc(OC)ccc2OC)cc1
inactive: growth inhibition [1] -3.06% | growth inhibition [2] -9.52% | viability increase [3] -3.77% | viability [4] 66.6% | viability [5] 58.3% | inhibition [6] 0.68% | RAM network inhibition [7] 1.9%

COc1ccc(-c2nc(C(N)=O)c3[nH]c(=O)n(-c4cccc(C)c4)c3n2)c(OC)c1
inactive: growth inhibition [1] -10.8% | growth inhibition [2] -14.3% | viability increase [3] -5.41% | viability [4] 81.6% | viability [5] 74.3% | inhibition [6] 3.42% | RAM network inhibition [7] 5.6%

Cc1cc(C)n2c(SCC(=O)Nc3ccccc3)nnc2n1
inactive: growth inhibition [1] -7.49% | growth inhibition [2] -9.43% | viability increase [3] -2.57% | viability [4] 102% | viability [5] 91.4% | inhibition [6] 1.94% | RAM network inhibition [7] -0.67%

COCCCNc1ncnc2nc[nH]c12
inactive: growth inhibition [1] 4.6% | growth inhibition [2] -1.01% | viability increase [3] 1.43% | viability [4] 104% | viability [5] 104% | inhibition [6] 0.885% | RAM network inhibition [7] 1.74%

O=C(c1c(Cl)nc2sccn12)N1CCCc2ccccc21
inactive: growth inhibition [1] -2.11% | growth inhibition [2] -6.31% | viability increase [3] -0.71% | viability [4] 100% | viability [5] 98.2% | inhibition [6] 2.37% | RAM network inhibition [7] 1.4%

COc1ccccc1S(=O)(=O)Cc1ccc(C(=O)NCCN(C)C)o1
inactive: growth inhibition [1] -6.73% | growth inhibition [2] 5% | viability increase [3] -0.73% | viability [4] 106% | viability [5] 98.2% | inhibition [6] 1.9% | RAM network inhibition [7] 0.1%

COCCn1c(=NC(=O)CSC(C)=O)sc2cc(OC)ccc21
inactive: growth inhibition [1] -27.6% | growth inhibition [2] 18.1% | viability increase [3] -6.74% | viability [4] 88% | viability [5] 83.8% | inhibition [6] 0.53% | RAM network inhibition [7] 0.96%

CCn1cc(Br)c(C(=O)Nc2ccc(F)c(Cl)c2)n1
inactive: growth inhibition [1] 0.5% | growth inhibition [2] -5.7% | viability increase [3] -3.96% | viability [4] 84.1% | viability [5] 80.6% | inhibition [6] -0.565% | RAM network inhibition [7] -0.16%

Cc1ccccc1-n1c(C)nc2ccccc21
inactive: growth inhibition [1] -17.5% | growth inhibition [2] -1.88% | viability increase [3] -0.13% | viability [4] 95.9% | viability [5] 93.7% | inhibition [6] 1.79% | RAM network inhibition [7] 1.56%

Cc1onc(-c2ccccc2Cl)c1C(=O)Nc1nnc(-c2ccc(F)cc2)s1
inactive: growth inhibition [1] -16.7% | growth inhibition [2] -1.93% | viability increase [3] 2.9% | viability [4] 98.5% | viability [5] 90.5% | inhibition [6] 2.51% | RAM network inhibition [7] 5.79%

O=C(c1cc(-c2ccc(O)cc2)on1)N1CCCc2ccccc21
inactive: growth inhibition [1] -15.5% | growth inhibition [2] 12.2% | viability increase [3] -5.72% | viability [4] 92.6% | viability [5] 88.3% | inhibition [6] 0.66% | RAM network inhibition [7] 1.51%

CCSc1nnc2c(n1)OC(c1ccc(C(=O)O)cc1)N(C(C)=O)c1ccccc1-2 (configuration not stated)
inactive: growth inhibition [1] -10.1% | growth inhibition [2] -2.9% | viability increase [3] -1.34% | viability [4] 107% | viability [5] 100% | inhibition [6] 1.66% | RAM network inhibition [7] 2.35%

O=C(C1CCN(S(=O)(=O)c2ccc(F)cc2)CC1)N1CC=C(c2ccccc2)CC1
inactive: growth inhibition [1] -0.895% | growth inhibition [2] -21% | viability increase [3] -2.73% | viability [4] 91% | viability [5] 89.7% | inhibition [6] 1.03% | RAM network inhibition [7] 1.27%

Cc1ccc(NC(=O)c2cnc3scc(C)n3c2=O)c(C)c1
inactive: growth inhibition [1] -4.27% | growth inhibition [2] -12.6% | viability increase [3] -3.97% | viability [4] 106% | viability [5] 96.5% | inhibition [6] -0.14% | RAM network inhibition [7] 1.14%

CCOC(=O)C(C)n1cnc2sc3c(c2c1=O)CCC3 (configuration not stated)
inactive: growth inhibition [1] -8.5% | growth inhibition [2] -7.75% | viability increase [3] -1.76% | viability [4] 95.7% | viability [5] 99.6% | inhibition [6] 0.575% | RAM network inhibition [7] 1.15%

CCOC(=O)Cn1c(=O)oc2cc(S(=O)(=O)NCC3CCCO3)ccc21 (configuration not stated)
inactive: growth inhibition [1] -10.1% | growth inhibition [2] -10.7% | viability increase [3] -1.7% | viability [4] 99.8% | viability [5] 103% | inhibition [6] 0.325% | RAM network inhibition [7] 2.41%

O=C(NCCCN1CCCCC1)c1ccc2c(=O)n(CCc3ccccc3)c(=O)[nH]c2c1
inactive: growth inhibition [1] -7.09% | growth inhibition [2] -6.43% | viability increase [3] -3.27% | viability [4] 77.3% | viability [5] 83% | inhibition [6] 0.675% | RAM network inhibition [7] 8.53%

CCOC(=O)C1CCN(C(=O)CS(=O)Cc2nc(-c3ccc(C)cc3)oc2C)CC1 (configuration not stated)
inactive: growth inhibition [1] 1.66% | growth inhibition [2] 22.5% | viability increase [3] -3.68% | viability [4] 86.3% | viability [5] 84.6% | inhibition [6] 0.32% | RAM network inhibition [7] 7.5%

Cn1cc(SCC(=O)NCC2CCCO2)c2ccccc21 (configuration not stated)
inactive: growth inhibition [1] -3.53% | growth inhibition [2] 2.04% | viability increase [3] -2.67% | viability [4] 94.9% | viability [5] 93.2% | inhibition [6] 1.21% | RAM network inhibition [7] 0.31%

Cc1cc2c(cc(C(=O)N3CCC(C(=O)NC4CCCC4)CC3)n2Cc2c(F)cccc2Cl)o1
inactive: growth inhibition [1] -3.7% | growth inhibition [2] -5.26% | viability increase [3] -1.51% | viability [4] 62% | viability [5] 54.8% | inhibition [6] 0.72% | RAM network inhibition [7] 3.45%

CCc1nnc(NC(=O)c2ccc(S(=O)(=O)N3CCOCC3)cc2)s1
inactive: growth inhibition [1] -10.4% | growth inhibition [2] -20.2% | viability increase [3] -1.63% | viability [4] 105% | viability [5] 94.6% | inhibition [6] 1.92% | RAM network inhibition [7] 9.48%

CN(CC(=O)NCCC1=CCCCC1)S(=O)(=O)c1ccc2c(c1)c(=O)n(C)c(=O)n2C
inactive: growth inhibition [1] -7.74% | growth inhibition [2] -27.4% | viability increase [3] -1.64% | viability [4] 84.4% | viability [5] 76.8% | inhibition [6] 2.88% | RAM network inhibition [7] 4.5%

O=C(c1ccc(COc2ccccc2Cl)o1)N1CCN(c2ccccc2)CC1
inactive: growth inhibition [1] -15.6% | growth inhibition [2] -13.4% | viability increase [3] -4.18% | viability [4] 61.7% | viability [5] 69.7% | inhibition [6] 2.33% | RAM network inhibition [7] 5.58%

Cn1nc(-c2ccc(Cl)cc2)c2cc(C(=O)NCC3CCCO3)sc21 (configuration not stated)
inactive: growth inhibition [1] 1.54% | growth inhibition [2] 17.7% | viability increase [3] -5.84% | viability [4] 65.9% | viability [5] 60.2% | inhibition [6] -0.13% | RAM network inhibition [7] -2.54%

O=C(NCCCN1CCN(c2ccccc2F)CC1)C1CCC(=O)N1C1CCCC1 (configuration not stated)
inactive: growth inhibition [1] -13% | growth inhibition [2] -1.25% | viability increase [3] -2.46% | viability [4] 102% | viability [5] 93.6% | inhibition [6] 1.08% | RAM network inhibition [7] 5.85%

O=C(NCc1ccco1)c1ccc(S(=O)(=O)c2cccc(S(=O)(=O)N3CCOCC3)c2)cc1
inactive: growth inhibition [1] 19% | growth inhibition [2] 2.85% | viability increase [3] -4.28% | viability [4] 92.4% | viability [5] 87.1% | inhibition [6] 1.19% | RAM network inhibition [7] 3.8%

CCOC(=O)CSc1ccc2nnc(-c3ccccc3)n2n1
inactive: growth inhibition [1] -8.02% | growth inhibition [2] -9.2% | viability increase [3] -0.81% | viability [4] 108% | viability [5] 93.5% | inhibition [6] 1.15% | RAM network inhibition [7] 0.11%

CC(C)(C)NCCCCOc1ccc(F)cc1
inactive: growth inhibition [1] 0.455% | growth inhibition [2] -1.1% | viability increase [3] 0.34% | viability [4] 99.3% | viability [5] 101% | inhibition [6] 1.71% | RAM network inhibition [7] 1.66%

COc1ccccc1CNC(=O)Cn1cc2c(n1)CCCC2
active: viability increase [3] 13.7%
inactive: growth inhibition [1] -6.06% | growth inhibition [2] -7.73% | viability [4] 107% | viability [5] 101% | inhibition [6] 0.685% | RAM network inhibition [7] 3.05%

CC(C)NS(=O)(=O)c1ccc(CCC(=O)NCc2cccnc2)cc1
inactive: growth inhibition [1] 2.32% | growth inhibition [2] -6.38% | viability increase [3] -0.9% | viability [4] 88% | viability [5] 92.5% | inhibition [6] 1.33% | RAM network inhibition [7] 1.08%

Cc1cc(C)c2c(N)c(C(=O)Nc3nccs3)sc2n1
inactive: growth inhibition [1] 0.355% | growth inhibition [2] 16.4% | viability increase [3] -5.52% | viability [4] 87.8% | viability [5] 90.5% | inhibition [6] 2% | RAM network inhibition [7] -0.11%

COc1ccc(-c2nc3cnccn3c2Nc2ccc3c(c2)OCO3)cc1
inactive: growth inhibition [1] -10.7% | growth inhibition [2] 3.96% | viability increase [3] -6.6% | viability [4] 70.9% | viability [5] 62.8% | inhibition [6] -0.105% | RAM network inhibition [7] 0.16%

CCOC(=O)C1=C(C)OC(N)=C(C#N)C1c1c(C)nn(-c2ccccc2)c1Cl (configuration not stated)
inactive: growth inhibition [1] -11.9% | growth inhibition [2] -20% | viability increase [3] -3.98% | viability [4] 102% | viability [5] 98.1% | inhibition [6] 3.71% | RAM network inhibition [7] 7.39%

CC1(C)C(C#N)=C(N)OC2=C1C(=O)CCC2
inactive: growth inhibition [1] -8.74% | growth inhibition [2] -5.87% | viability increase [3] -0.89% | viability [4] 96.3% | viability [5] 97.4% | inhibition [6] 2.41% | RAM network inhibition [7] 1.3%

CCOC(=O)c1cccc(NC(=O)C2CCCN2S(=O)(=O)c2cccc3cccnc23)c1 (configuration not stated)
inactive: growth inhibition [1] -9.1% | growth inhibition [2] -2.39% | viability increase [3] -3.02% | viability [4] 92% | viability [5] 89.8% | inhibition [6] 1.41% | RAM network inhibition [7] -1.53%
